Experimental data from article PMC5253108 (European journal of medicinal chemistry, 2016).
Read-outs that look alike come from different tables or passages of the source.

Key:
[1] = In vitro liver microsomal stability; assay type: in vitro ADME, mouse; conditions: mouse liver microsomes, 1 h
HEK293 kidney cells = assay type: cell-based; conditions: 48 hours, Cell-Titer Glo
HepG2 liver cells = experiment: In vitro cytotoxicity, Cell-Titer Glo viability, HepG2; assay type: cell-based; conditions: 48 hours
[2] = system: BEAS2B lung epithelial cells; experiment: In vitro cytotoxicity, Cell-Titer Glo viability, BEAS2B; assay type: cell-based; conditions: 48 hours
[3] = system: guinea pig tracheal rings; conditions: cited from earlier work
[4] = system: ovalbumin (S/C) BALB/c mice; conditions: given repeatedly over five days; listed as ethyl ester of XHE-III-74; cited from earlier work
Swiss Webster mice [5] = conditions: cited from earlier work
[6] = mouse, cited from earlier work
[7] = In vitro liver microsomal stability; assay type: in vitro ADME; conditions: liver microsomes
rats = experiment: Sensorimotor impairment in rats; assay type: in vivo, rat; conditions: 15 mg/kg, unpublished results
[8] = system: murine house dust mite model of asthma; conditions: cited from earlier work
airway smooth muscle = conditions: cited from earlier work
mice = conditions: aerosol delivery in mice; cited from earlier work
[9] = Pharmacokinetic study in mice; assay type: in vivo, mouse
airway eosinophilia = conditions: cited from earlier work
α4β3γ2 GABAAR = α4β3γ2 GABAAR (Homo sapiens, UniProt P18507+P48169); experiment: GABA induced current potentiation, α4β3γ2 GABAAR; assay type: biochemical; conditions: 1 µM compound, GABA EC20 concentration
Chain of α4β3γ2 GABAAR (P48169 36-554): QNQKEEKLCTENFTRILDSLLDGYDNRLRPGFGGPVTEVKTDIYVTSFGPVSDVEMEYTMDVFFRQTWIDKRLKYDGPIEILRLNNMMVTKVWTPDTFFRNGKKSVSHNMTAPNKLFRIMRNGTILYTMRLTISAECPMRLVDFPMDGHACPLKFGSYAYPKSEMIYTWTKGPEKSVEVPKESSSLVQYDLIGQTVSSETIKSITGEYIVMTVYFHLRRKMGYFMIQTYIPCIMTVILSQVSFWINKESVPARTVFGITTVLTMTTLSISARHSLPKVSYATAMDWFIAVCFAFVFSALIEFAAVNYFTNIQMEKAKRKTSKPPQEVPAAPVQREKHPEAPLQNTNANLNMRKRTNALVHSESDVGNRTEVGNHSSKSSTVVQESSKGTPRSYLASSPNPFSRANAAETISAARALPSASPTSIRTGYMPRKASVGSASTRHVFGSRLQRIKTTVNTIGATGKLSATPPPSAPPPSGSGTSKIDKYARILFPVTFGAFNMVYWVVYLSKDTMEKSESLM
Chain of α4β3γ2 GABAAR (P28472 26-473 partner): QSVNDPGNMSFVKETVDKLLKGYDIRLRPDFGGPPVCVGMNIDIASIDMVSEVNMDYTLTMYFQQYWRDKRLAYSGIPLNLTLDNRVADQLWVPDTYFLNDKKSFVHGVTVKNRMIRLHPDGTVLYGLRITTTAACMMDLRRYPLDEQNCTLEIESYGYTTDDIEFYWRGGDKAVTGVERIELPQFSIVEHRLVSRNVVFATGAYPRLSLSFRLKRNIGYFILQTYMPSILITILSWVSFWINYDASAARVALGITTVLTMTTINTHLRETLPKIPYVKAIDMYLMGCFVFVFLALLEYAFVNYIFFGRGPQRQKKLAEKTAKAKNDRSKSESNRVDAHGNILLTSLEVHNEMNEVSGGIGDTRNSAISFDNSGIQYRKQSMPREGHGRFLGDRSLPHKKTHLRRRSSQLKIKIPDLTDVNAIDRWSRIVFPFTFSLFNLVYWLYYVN
Chain of α4β3γ2 GABAAR (P18507 40-475): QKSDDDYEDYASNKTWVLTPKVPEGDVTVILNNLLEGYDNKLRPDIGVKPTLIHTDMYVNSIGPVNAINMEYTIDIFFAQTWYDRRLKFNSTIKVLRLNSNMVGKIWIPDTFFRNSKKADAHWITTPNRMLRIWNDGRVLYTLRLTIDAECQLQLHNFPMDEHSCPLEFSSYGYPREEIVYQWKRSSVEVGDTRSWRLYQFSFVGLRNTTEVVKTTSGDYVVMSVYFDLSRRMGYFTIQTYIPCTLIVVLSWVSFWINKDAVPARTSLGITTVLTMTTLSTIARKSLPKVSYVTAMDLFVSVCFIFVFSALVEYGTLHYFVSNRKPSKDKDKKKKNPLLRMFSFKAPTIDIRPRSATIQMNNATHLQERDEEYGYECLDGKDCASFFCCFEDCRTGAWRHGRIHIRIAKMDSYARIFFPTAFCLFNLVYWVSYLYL

[10] = system: guinea pig tracheal rings; conditions: 50 µM compound, substance P contracted rings
[11] = system: ovalbumin (S/C) BALB/c mice; assay type: in vivo, mouse; conditions: 40 mg/kg i.p. for 5 days, 12.5 mg/ml methacholine challenge, p<0.05
How it was run: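 BALB/c mice were sensitized by ovalbumin injections (2 mg/kg/d in 2 mg alum, days 0, 7, 14) and challenged intranasally with ovalbumin (1.6 mg/kg/d, days 23–27); controls were saline-challenged. Test compound was given i.p. twice daily during the challenge period. Conscious mice had non-invasive sRaw measured after 1 min aerosolized PBS or methacholine (1.56–12.5 mg/mL), averaged over 3 min. Analysis used two-way repeated-measures ANOVA with Bonferroni post-test.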

Swiss Webster mice [12] = experiment: Rotarod assay of sensorimotor coordination in mice; conditions: 40 mg/kg i.p., Swiss Webster mice, 10, 30 and 60 min

CCOC(=O)c1ncn2c1[C@@H]1CCCN1C(=O)c1cc(OC)ccc1-2 [Compound 5]
loss at 1 h in mouse liver microsomes [1]: less than 20% | Toxicity in HEK293 (Kidney) LD50 (HEK293 kidney cells): >400 µM | Toxicity in HEPG2 (Liver) LD50 (HepG2 liver cells): >400 µM | Toxicity in BEAS 2B (Lung) LD50 [2]: >400 µM | airway muscle constriction caused by substance P [3]: significantly reduced airway muscle constriction | airway hyperresponsiveness in ovalbumin S/C asthma model [4]: reduced airway hyperresponsiveness | sensorimotor impairment on rotarod (Swiss Webster mice [5]; published previously): weakly induced sensorimotor impairment | AUC for lung exposure ([6]; same dose as 16, lung): 4516 ng·min/mL | t1/2 ([6]; same dose as 16): 16.3 min

COc1ccc2c(c1)C(=O)N1CCC[C@H]1c1c(C(=O)OC(C)(C)C)ncn1-2 [Compound 7, (S)-tert-Butyl-7-methoxy-9-oxo-11,12,13,13a-tetrahydro-9H-benzo[e]imidazo[5,1-c]pyrrolo[1,2-a][1,4]diazepine-1-carboxylate]
stability in the presence of human liver microsomes [7]: stable | Toxicity in HEK293 (Kidney) LD50 (HEK293 kidney cells): >100 µM | Toxicity in HEPG2 (Liver) LD50 (HepG2 liver cells): >400 µM | Toxicity in BEAS 2B (Lung) LD50 [2]: >200 µM | sensorimotor impairment in rats (rats): induced sensorimotor impairment | airway muscle constriction caused by substance P [3]: significantly reduced airway muscle constriction | airway resistance in murine house dust mite model [8]: reduced airway resistance | relaxation of pre-contracted airway smooth muscle (airway smooth muscle): relaxed pre-contracted airway smooth muscle | airway hyperresponsiveness after aerosol delivery (mice): reduces airway hyperresponsiveness

COc1ccc2c(c1)C(=O)N1CCC[C@H]1c1c(C(=O)O)ncn1-2 [Compound 9, (S)-7-Methoxy-9-oxo-11,12,13,13a-tetrahydro-9H-benzo[e]imidazo[5,1-c]pyrrolo[1,2-a][1,4]di-azepine-1-carboxylic acid]
remaining at 1 h ([7]; human): < 80% | Toxicity in HEK293 (Kidney) LD50 (HEK293 kidney cells): >400 µM | Toxicity in HEPG2 (Liver) LD50 (HepG2 liver cells): >400 µM | Toxicity in BEAS 2B (Lung) LD50 [2]: >400 µM | metabolite in blood samples ([9]; after 5 mg/kg i.p. of 16, mouse blood): not detected in any blood samples | airway muscle constriction caused by substance P [3]: significantly reduced airway muscle constriction | airway eosinophilia (airway eosinophilia): decreased airway eosinophilia | airway eosinophilia (airway eosinophilia; listed as XHE-III-74A): significantly reduced airway eosinophilia | CNS effects (Swiss Webster mice [5]): no CNS effects

COc1ccc2c(c1)C(=O)N1CCC[C@H]1c1c(C(=O)N(C)C)ncn1-2 [Compound 16]
loss at 1 h in mouse liver microsomes [1]: less than 20% | Toxicity in HEK293 (Kidney) LD50 (HEK293 kidney cells): >400 µM | Toxicity in HEPG2 (Liver) LD50 (HepG2 liver cells): >400 µM | Toxicity in BEAS 2B (Lung) LD50 [2]: >400 µM | potentiation of GABA induced current, α4β3γ2 GABAAR (α4β3γ2 GABAAR): 319% | time to airway smooth muscle relaxation effect [10]: ≤ 15 min | specific airway resistance (sRAW) vs vehicle, 5 day treatment [11]: significant reduction in sRAW | blood brain barrier penetration ([9]; mouse, 5 mg/kg i.p.): did penetrate the blood brain barrier | AUC ([9]; mouse, lung, ip, 5 mg/kg): 12.7 ng·h/mL | sensorimotor impairment on rotarod (Swiss Webster mice [12]): did not induce sensorimotor impairment
